Here are results for eight compounds from paper PMC10905692 (ACS Omega, 2024).

The target of assay [1] is T1, PTP1B (Homo sapiens, UniProt P18031).
T1 sequence (P18031 1-435): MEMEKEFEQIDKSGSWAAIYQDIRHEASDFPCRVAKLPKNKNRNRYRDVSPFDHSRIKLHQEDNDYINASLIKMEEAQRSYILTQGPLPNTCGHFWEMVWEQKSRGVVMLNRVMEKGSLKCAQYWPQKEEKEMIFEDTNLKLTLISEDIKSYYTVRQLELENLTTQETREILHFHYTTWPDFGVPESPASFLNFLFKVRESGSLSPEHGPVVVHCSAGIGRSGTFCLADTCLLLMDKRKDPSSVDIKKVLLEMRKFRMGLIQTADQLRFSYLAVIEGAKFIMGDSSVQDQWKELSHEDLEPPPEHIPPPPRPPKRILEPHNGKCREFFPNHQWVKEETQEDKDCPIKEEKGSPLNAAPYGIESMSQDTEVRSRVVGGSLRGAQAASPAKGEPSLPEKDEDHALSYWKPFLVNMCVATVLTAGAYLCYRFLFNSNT
The assay can be described thus: Fluorescence quenching measurement of binding affinity. Particulars: for n (number of binding sites) / KSV (Stern–Volmer constant): fluorescence quenching; for KSV (Stern–Volmer constant): 0–25 μM inhibitor. The essentials: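 Intrinsic fluorescence quenching of human recombinant PTP1B, at the enzyme level of the activity assays, in assay buffer. Test compound was added at 0, 1.6, 3.2, 6.2, 12.5 and 25 μM. Emission spectra were recorded over 300–400 nm with 250 nm excitation and 2 nm slits. KSV was obtained by Stern–Volmer analysis; binding constant KA and number of sites n from eqs 9–10.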

Assay [2] deals with T1, PTP1B. The assay can be described thus: Enzyme kinetic assay. In kind it is biochemical. Particulars: for kinetic mode: Lineweaver–Burk plots; for KIS: inhibition constant for enzyme–substrate complex. The essentials:
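Human recombinant PTP1B in Tris-HCl pH 7.5 buffer (25 mM Tris, 1 mM EDTA, 2 mM 2-mercaptoethanol, 1 mM dithiothreitol); test compounds dissolved in DMSO. Steady-state rates were taken across varied inhibitor and substrate concentrations and analysed by Lineweaver–Burk and Dixon plots. KI and KIS came from secondary plots of slopes or 1/Vmax intercepts vs inhibitor concentration (eqs 2–4). Reversibility was judged from activity vs enzyme concentration at several inhibitor levels.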

For assay [3], the target named is T1, PTP1B. In words: PTP1B inhibitory assay. The class given is biochemical.
The target of assay [4] is T1, PTP1B. The assay can be described thus: Time-dependent assays and progress curves. In kind it is biochemical. The essentials:
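PTP1B was preincubated with test compound for 0, 5, 10, 15, 30, 45, 60 or 75 min (0.2 μM), then residual activity was read. Progress curves were recorded at actual substrate concentration across several inhibitor concentrations by absorbance at 405 nm, […] the ~10 min lag. vi, vs, kobs and Ki app were fitted with eqs 5–8. kobs was plotted against inhibitor concentration to give k3 and k4.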

[5] abbreviates: Ki (inhibition constant), estimated using Dixon plots.
[6] abbreviates: KI, inhibition constant for free enzyme, secondary plots.

Each structure is given as a SMILES string. “Also recorded” adds a separate entry of the source.

The Kd is the equilibrium constant for the complex coming apart. Usually IC50 stands for the concentration needed to halve the response being measured. Higher therefore signals lower potency. As to `CC1(C)C=Cc2c(cc(O)c3c2O[C@H](c2ccccc2)[C@H](O)C3=O)O1` [Compound 2, (2R,3S)-3,5-dihydroxy-8,8-dimethyl-2-phenyl-2,3-dihydro-4H,8H-pyrano[2,3-f]chromen-4-one], at PTP1B [1], the Kd is 370 µM, the “n (number of binding sites)” value is listed as 1.16 and the “KSV (Stern–Volmer constant)” value is 0.0304 × 10^5 L·mol^–1. For the same compound, the Ki at PTP1B [2] (setting [5]) is 1040 nM. Further, the kinetic mode result at PTP1B [2] is “competitive inhibitors”. The compound also showed an IC50 at PTP1B [3] of 2.24 ± 0.5 µM.

For the compound `O=C1c2c(O)cc(O)cc2O[C@H](c2ccc(O)cc2)[C@H]1O` [Compound 6, dihydrokaempferol], on PTP1B [1], binding was put at a Kd of 10000 µM, the “n (number of binding sites)” value worked out at 0.79 and the “KSV (Stern–Volmer constant)” value is listed as 0.0002 × 10^5 L·mol^–1. The Ki at PTP1B [2] (setting [5]) is 34700 nM. Also, at PTP1B [2], the kinetic mode result is “noncompetitive”. Also, the IC50 against PTP1B [3] stood at 35.4 ± 0.7 µM.

With `CC1(C)C=Cc2c(cc(O)c3c(=O)cc(-c4ccc(O)cc4)oc23)O1` [Compound 7, atalantoflavone], at PTP1B [1], the Kd was 72.5 µM, the “n (number of binding sites)” value came out at 0.93 and the “KSV (Stern–Volmer constant)” value is recorded as 0.0569 × 10^5 L·mol^–1. Further, the Ki at PTP1B [2] (setting [5]) was 450 nM. Also, the kinetic mode entry at PTP1B [2] is “competitive”. Also, on PTP1B [3], the IC50 is 1.19 ± 0.3 µM.

As to `O=c1cc(-c2ccc(O)cc2O)oc2cc(O)cc(O)c12` [Compound 10, norartocarpetin], at PTP1B [1], the affinity, expressed as Kd, was 833 µM; the “n (number of binding sites)” value was 1.06; the “KSV (Stern–Volmer constant)” value is recorded as 0.0124 × 10^5 L·mol^–1. On PTP1B [2] (setting [6]), this compound returned a Ki of 2680 nM. Besides, the Ki on PTP1B [2] (setting [5]) is 2710 nM. For the same compound, the kinetic mode entry at PTP1B [2] was “mixed-type inhibitions; also recorded: mixed type I”. The compound further yielded a KIS on PTP1B [2] (secondary plots) of 5.23 µM. This compound also returned an IC50 against PTP1B [3] of 3.39 ± 0.2 µM.

As to `O=c1cc(-c2ccc(O)cc2)oc2cc(O)cc(O)c12` [Compound 8, apigenin], at PTP1B [1], the Kd was 769 µM, the “n (number of binding sites)” value is listed as 1.02 and the “KSV (Stern–Volmer constant)” value is 0.0056 × 10^5 L·mol^–1. Further, the Ki on PTP1B [2] (setting [5]) is 2900 nM. Also, the kinetic mode result on PTP1B [2] is listed as “competitive”. For the same compound, on PTP1B [3], the IC50 is 5.99 ± 0.5 µM.

With `CC1(C)C=Cc2c(cc(O)c3c2O[C@H](c2ccc(O)cc2)[C@@H](O)C3=O)O1` [Compound 5, yukovanol], on PTP1B [1], the Kd is 1110 µM, the “n (number of binding sites)” value is given as 1.20 and the “KSV (Stern–Volmer constant)” value is 0.0132 × 10^5 L·mol^–1. Besides, the Ki on PTP1B [2] (setting [5]) was 3460 nM. The kinetic mode entry at PTP1B [2] is recorded as “noncompetitive inhibitor”. This compound showed an IC50 at PTP1B [3] of 3.07 ± 0.2 µM. In addition, the “fold effective vs mother compound” value at PTP1B [3] (pyran compound 5 vs 6) is 9 fold.

With `CC1(C)C=Cc2c(cc(O)c3c2O[C@H](c2ccccc2)[C@@H](O)C3=O)O1` [Compound 1, (2R,3R)-3,5-dihydroxy-8,8-dimethyl-2-phenyl-2,3-dihydro-4H,8H-pyrano[2,3-f]chromen-4-one], on PTP1B [1], binding was put at a Kd of 27.8 µM, the “n (number of binding sites)” value turned out to be 1.09 and the “KSV (Stern–Volmer constant)” value was 0.4375 × 10^5 L·mol^–1. In addition, the Ki at PTP1B [2] (setting [5]) is 70 nM. Moreover, the kinetic mode result at PTP1B [2] was “competitive mode; also recorded: competitive inhibitors”. For the same compound, the “reversibility of the inhibitor to the enzyme” value at PTP1B [2] (initial velocity plots at different inhibitor concentrations) is on record as “typical reversibility”. The same compound had a Ki on PTP1B [4] of 64.1 nM. For the same compound, at PTP1B [4] (preincubation 0–75 min, kobs vs inhibitor concentration linear), the time-dependent inhibition type result was “simple slow-binding inhibitor; also recorded: slow binding mode; also recorded: slow binding characteristics”. At PTP1B [4] (slow-binding, progress curves), this compound displayed a k3 of 0.2262 μM^–1 min^–1 and a k4 of 0.0145 min^–1. In addition, the “fold more effective (inhibition activity)” value at PTP1B [3] (trans 1 vs cis 2) stood at 13 fold.

For `O=c1cc(-c2ccc(O)cc2)oc2cc(O[C@@H]3O[C@H](CO)[C@@H](O)[C@H](O)[C@H]3O)cc(O)c12` [Compound 13, apigenin-7-O-β-D-glucopyranoside], at PTP1B [1], the affinity, expressed as Kd, was 22.1 µM; the “n (number of binding sites)” value stood at 0.97; the “KSV (Stern–Volmer constant)” value was 0.3803 × 10^5 L·mol^–1. At PTP1B [2] (setting [6]), the Ki was 180 nM. Moreover, the Ki at PTP1B [2] (setting [5]) was 180 nM. For the same compound, at PTP1B [2], the kinetic mode entry is listed as “mixed type I”. This compound also showed a KIS on PTP1B [2] (secondary plots) of 0.80 µM. Also, the IC50 against PTP1B [3] came out at 0.22 ± 0.3 µM. Also, the “fold better inhibition than mother skeleton” value on PTP1B [3] (glycosides 11 vs 6 and 13 vs 8) is reported as 27 fold.
